The results in this text go back to ChEMBL document CHEMBL1649230, “Aryl rhodanines specifically inhibit staphylococcal and enterococcal biofilm formation” (Antimicrob Agents Chemother, 2009).

The structures appear in SMILES notation. Converted amounts (≈) assume the structure as drawn.

The assay relates to Staphylococcus aureus. Briefly: Antimicrobial activity against Staphylococcus aureus ATCC 35556 by M7-A7 method. The class given is functional. The essentials:
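Planktonic MIC by CLSI M7-A7 broth microdilution. Twofold compound dilutions made in DMSO at 50× final concentration and added to plates before inoculation; 2% DMSO final.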

By MIC is commonly meant the lowest concentration found to suppress growth. Lower therefore signals greater potency. As to `O=C(N[C@H](CO)[C@H](O)c1ccc([N+](=O)[O-])cc1)C(Cl)Cl` [CHLORAMPHENICOL], inhibition of growth (MIC) required 1 µg/mL (≈ 3.09 µM).
